Source: PubChem (several laboratories)
STAT1 blocker – STAT1 signaling inhibitors, primary screen, cell-based, HTS, luciferase reporter | NIH 3T3 STAT1-luciferase reporter, IFN-gamma, luminescence | inhibition, % at 5.5 µM | 0.35% of 200,000 active;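 active = inhibition above a set limit, the mean inhibition across all tested compounds plus 3 SD, cut at about 34% in these data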;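 note: 0% = IFN-gamma with DMSO and 100% = IFN-gamma with 300 µM nifuroxazide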
STAT3 activator – IL-6 driven STAT3 reporter potentiators, primary screen, U3A cells, luciferase, luminescence, MLSCN library; IL-6 STAT3-luciferase reporter; 100% = signal with IL-6 EC80 alone; activation (% of control), % at 5.6 µM; 0.91% of 190,000 active; AID 871, 2007;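 active = activation above the screen-wide mean of compound activation plus 3 SD, cut at about 130% in these data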;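 note: 0% = background luminescence of wells with medium and substrate only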
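system = STAT3-luciferase reporter U3A cells | reagent = IL-6 stimulus at 33 ng/mL final | timing = 1 h compound pre-exposure, 6 h IL-6 stimulation, 37 °C | measured by = luminescence | evaluation = % activation versus median of IL-6-stimulated wells | control set = IL-6-only wells as 100% reference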
STAT1 activator – STAT1 signaling activators, primary screen, cell-based, HTS, luciferase reporter; NIH 3T3 STAT1-luciferase reporter, IFN-gamma, luminescence; 100% = IFN-gamma alone, no compound; activation (% of control), % at 5.5 µM; 2.6% of 200,000 active;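 active = activation above the screen-wide mean activation plus 3 SD, cut at about 130% in these data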;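 note: raw ratio to IFN-gamma control signal so 100% means no change and 0% no light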
NF-kB expr up – activators of NF-kB expression in neurons, primary screen, cell-based, HTS; fold change at 12.5 µM; human neuronal cells, NF-kB reporter expression; active compounds read high; 1.6% of 190,000 active; in the data active = fold change above about 3.3
APP 5'UTR act – activators of APP 5'UTR luciferase reporter, primary screen, SH-SY5Y cells; activation, % at 2 µM; SH-SY5Y APP 5'UTR luciferase reporter, luminescence; zero percent = DMSO vehicle wells; 1% of 190,000 active;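 active = activation above a set limit, based on mean plus 3 SD of controls, cut at about 140% in these data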
STAT3 inh – IL-6 driven STAT3 reporter inhibitors, primary screen, U3A cells, luciferase, luminescence, MLSCN library; 0.89% of 190,000 active; IL-6 STAT3-luciferase reporter; host cell line lacks STAT1; inhibition, % at 5.5 µM;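 active = inhibition above the mean inhibition across all screened compounds plus 3 SD, cut at about 44% in these data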;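 note: 0% = DMSO only wells and 100% = 100 µM nifuroxazide control wells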
* = called active by the depositor; nt = no result given; ! = a repeat was not active. Hits are enriched below; roughly 4.9% of the tested compounds scored in any of these assays.

SMILES	STAT1 blocker	STAT3 activator	STAT1 activator	NF-kB expr up	APP 5'UTR act	STAT3 inh
COc1ccc(N(C(C)C(=O)Nc2cccnc2)S(C)(=O)=O)cc1 (stereo not drawn)	-35	95	130*	1	-5	10
CC(=O)/C=C(/C)NC(Cc1c[nH]c2ccccc12)C(=O)O (stereo not drawn)	10	133*!	91	1.2	1	-31
O=C(NCc1cccs1)c1ccc(N2CCCC2=O)cc1	-7	101	106	1.4	-4	5
CCOc1ccc(-n2c(C)cc(/C=N/NC(=O)C(N)=O)c2C)cc1	-3	106	103	1.1	-6	2
COc1cc(C2C(S(=O)(=O)c3ccccc3)CON2C)ccc1OCc1ccc(F)cc1 (stereo not drawn)	1	98	98	6.6*	35	9
O=C(NNc1ccnc2cc(Cl)ccc12)C1CCCCC1	36*	39	66	1.1	-18	76*
CCNC(=O)COC(=O)/C=C/c1ccccc1[N+](=O)[O-]	16	92	85	1	-9	6
CCCC(=O)Nc1nc2ccc(OCC)cc2s1	-55	101	150*	4.3*	95	4
Cc1cccc(NC(=O)c2cc3ccccc3o2)c1	-39	96	136*	6.7*	178*	8
CCOC(=O)Cn1c(C)c(C#N)c2ccccc21	5	105	95	1.5	-11	0
O=C(/C=C/c1ccco1)c1ccc(O)cc1	2	97	99	3.3*	79	12
O=C(CSc1nccn1-c1ncc(C(F)(F)F)cc1Cl)c1ccc(Br)cc1	-37	162*	130*	0.61	31	-55
Cc1cc(C(=O)CN2C(=O)NC3(CCCCC3)C2=O)c(C)n1Cc1ccc2c(c1)OCO2	-22	106	120	1.6	16	-5
c1nnc(-c2ccc3c(c2)OCO3)o1	-6	104	104	1.2	16	2
O=c1c2ccccc2nnn1CSc1ccc2c(c1)OCCO2	-52	105	146*	4.2*	113	2
COc1ccc(NC(=O)c2cccnc2Nc2ccc(OC)cc2)cc1	6	80	94	0.93	-8	26
O=C(N/N=C/c1ccccc1C(=O)O)c1ccc(COc2cccc3cccnc23)cc1	-15	106	112	1	15	-6
CC(C)Sc1nc2ccsc2c(=O)[nH]1	-6	92	106	1.6	6	10
Cc1ccc(-c2nc3ccsc3c(=O)o2)cc1	-32	131	129*	2.9	5	-35
Cc1cc(C)n2ncc(S(=O)(=O)c3ccccc3)c2n1	1	103	98	1	12	-2
CCOC(=O)C1CCCN(c2ncnc3c2cnn3-c2cccc(C)c2)C1 (stereo not drawn)	-1	73	100	0.88	10	35
COc1cc(C(=O)Nc2ccc(S(=O)(=O)N(C)c3ccccc3)cc2)cc(OC)c1OC	-10	100	109	0.48	3	3
O=C(Nc1ccon1)c1ccc(N2CCCCC2)c([N+](=O)[O-])c1	-58	110	150*	3.2	133	-5
Cc1cc(N2CCCC2)ccc1/C=C1/C(=O)N(C)C(=S)N1C	-9	115	106	2.2	-25	-13
COc1ccccc1N1CCN(Cc2ccc(O)c3ncccc23)CC1	9	91	91	7.2*	-90	10
SMILES	STAT1 blocker	STAT3 activator	STAT1 activator	NF-kB expr up	APP 5'UTR act	STAT3 inh
O=C(CCl)N=c1sccn1Cc1ccc(Cl)cc1Cl	90*	52	16	0.29	-8	60*
CCN1CCCc2cc(CN(CCN3CCOCC3)C(=S)Nc3cccc(Cl)c3)ccc21	0	107	98	8.1*	7	1
Cc1ccccc1C(=O)N/N=C/c1ccsc1C	-37	111	133*	1.7	34	-8
Cc1c(C(=O)NC2=NCCS2)oc2ccccc12	-40	90	137*	7.6*	106	15
Cc1cc(C(=O)COC(=O)c2ccccc2O)c(C)n1Cc1cccs1	75*	14	31	0.23	8	104*
Cc1cc(NC(=O)CSc2nc(CC(C)(C)C)nc3c2c(=O)n(C)c(=O)n3C)no1	-2	109	102	1.1	6	-1
Oc1[nH]c(=S)sc1/C=C1\C(c2ccccc2)=Nc2ccccc21	-16	115	114	0.86	8	-20
CCN(CC)c1ccc(C=Nc2ccc(N(C)C)cc2)c(O)c1	-33	94	130*	1.2	79	15
Cc1cc(C)nc(SCSc2nc(C)cc(C)n2)n1	4	101	95	1.2	-5	3
COc1ccc(-n2ncc3c(N4CCCCC4)ncnc32)cc1	72*	13	33	0.27	39	107*
O=C(Nc1ccc2c(c1)CCC2)c1cc2ccccc2o1	-55	90	151*	11*	185*	18
CC(=O)Nc1ccccc1OCC(=O)N(Cc1ccccc1)C(C)C	16	88	86	0.84	8	13
CN=c1scc(C)n1/N=C/c1cc(Br)c(O)c(Br)c1	-12	91	110	5.5*	-4	18
COc1ccc(C(=O)NCC(=O)OCC(=O)Nc2sccc2C#N)cc1OC	-11	118	107	1.1	15	-17
CCCOC(=O)CC1C(=O)NCCN1C(=O)OC(C)(C)C (stereo not drawn)	-9	107	108	1.2	27	-8
C#Cc1ccc([C@H]2C=C(C(=O)N3CCN(Cc4ccc5c(c4)OCO5)CC3)O[C@@H](OCC)[C@@H]2CCCO)cc1	9	nt	93	0.64	17	nt
COc1cccc(NC(=S)/C(=C(\[O-])c2cc(C)n(-c3ccccc3F)c2C)[n+]2ccc(N(C)C)cc2)c1	31	97	70	0.57	26	6
CC(C)C(=O)Nc1cccc(C(=O)Nc2nccs2)c1	-7	89	106	1.1	-3	21
COc1ccc(C(=O)n2nc(-c3ccccc3)nc2SC)cc1	-4	98	104	1.2	9	4
O=C(NC(Nc1nc2ccc([N+](=O)[O-])cc2s1)(C(F)(F)F)C(F)(F)F)c1ccccc1Cl	47*	22	57	0.87	-66	92*
O=C(c1cc(COc2c(F)cccc2F)on1)N1CCC(c2ccccc2F)C1 (stereo not drawn)	-36	112	132*	2.5	32	-9
Clc1ccc(-c2cc(COc3ccccc3)on2)cc1	-35	93	132*	1.9	42	11
C/C(=N\Nc1nc2c(s1)CCCC2)c1ccccc1	-53	184*	149*	2.1	15	-101
CCCCSc1ccc2nc(-c3ccc(C#N)cc3)cn2c1	-35	94	131*	2.2	37	13
COc1cccc(NC(=O)Nc2ccc(C)c(Cl)c2)c1	-37	93	133*	2	55	13
Cc1ccc(CNC(=O)CCC2CCCN(C(=O)c3ccc4c(c3)OCO4)C2)o1 (stereo not drawn)	3	101	96	1.5	-3	4
Cc1cccc(NC(=O)Cc2noc3ccccc23)c1	-42	113	140*	2	38	-13
